# FN deposition inh: fibronectin deposition inhibition | AH1F fibroblasts, Alexa488-fibronectin deposition fluorescence, overnight | inhibition, % at 12.6 µM | 350,000 compounds, 0.086% hits | AID 743247;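 active means mean inhibition across replicates of 30% or more, regardless of how many single replicates reach that level; inconclusive means mean under 30% yet at least half of replicates reach 30%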;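 further: positive control wells lacked labelled fibronectin entirely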
#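 Material – AH1F fibroblast monolayer, labelled fibronectin deposition · Reagent – labelled fibronectin 24 nM · Timing – 1 h adhesion, overnight exposure · Measured by – fluorescence at 485 nm excitation, 525 nm emission · Read-out – inhibition of fibronectin deposition signal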
# DENV2 CPE rescue: inhibitors of DENV2 cytopathic effect; DENV2-infected cells, cytopathic effect rescue, plate reader; CPE inhibition, % at 9.99 µM; 350,000 compounds, 1.7% hits; in the data active means CPE inhibition above about 20%, passing the limit was not always enough; inconclusive means no clear call, values can overlap the other calls; tested in BHK-21 cells;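 further: 0% = median of neutral control wells and 100% = median of positive control wells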
# Ecoli rRNA inh: inhibitors of bacterial rRNA selective over humanized ribosomes; GFP signal change (wild-type ribosome), % (test concentration not listed); 350,000 compounds, 1.6% hits; E. coli WT GFP vs humanized-ribosome RFP mutants, fluorescence, 24 h; stronger effect = lower value; DMSO median 0, no signal -100;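 active means significant combined selectivity score with lowered wild-type GFP, culture density cut under 30%, mutant RFP and density less affected; inactive means any of these conditions unmet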
# PglD DTNB: blocks C. jejuni PglD acetyltransferase activity | inhibition, % at 12.5 µM | 360,000 compounds, 0.098% hits | AID 602405 | purified PglD enzyme, DTNB colorimetric CoA detection; in the data active means inhibition above about 16%, passing the limit was not always enough; inconclusive means no clear call, values can overlap the other calls
# PGC1a acetyl inh: modulators of PGC1a acetylation; U2OS PGC1a acetylation, AlphaScreen anti-acetyl-lysine; with virally co-expressed GCN5 acetyltransferase; inhibition, % at 15.6 µM; 350,000 compounds, 0.17% hits; AID 651687;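 active means every replicate shows inhibition of at least 40%; inconclusive means mean inhibition at least 40% but some replicate below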;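 further: 0% = neutral control wells and 100% = positive control wells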
# Env fusion inh: blocks HIV Env-driven cell-cell fusion. HeLa-JRFL Env/CEM21 cell fusion, luciferase. 360,000 compounds, 1.1% hits. inhibition, % at 12.3 µM;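 active means mean replicate inhibition score of at least 50 and every replicate individually at or above 50; inconclusive means only one of the two criteria met; inactive means mean below 50 and not all replicates reaching 50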;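 further: 0% = plate neutral controls and 100% = maraviroc near 300 nM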
# PglD confirm: confirmation of Campylobacter jejuni PglD acetyltransferase inhibitors; shares compounds with PglD DTNB; Purified C. jejuni PglD, DTNB absorbance 412 nm; inhibition, % at 20 µM; 320 tested, under 10 active;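 active means mean inhibition across replicates of at least 20% with every single replicate also at 20% or more; inconclusive means mean inhibition at least 20% but some replicate falls below 20%; inactive means mean inhibition under 20% and not all replicates reach it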;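 further: initial rate of CoA release by acetyl transfer from AcCoA to the UDP-4-amino sugar; 0% = median of neutral control wells and 100% = median of positive control wells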
# The depositor's hits bear a star; ? = inconclusive; . = no result shown; [ ] = dose if it differs, or a comment. A selection: hits, their analogues and other compounds. The true share with any hit is near 3.5%.
SMILES,FN deposition inh,DENV2 CPE rescue,Ecoli rRNA inh,PglD DTNB,PGC1a acetyl inh,Env fusion inh,PglD confirm
CN1C(=O)C(CC(=O)NC2CCCCC2)SC1=Nc1ccccc1 (centres undefined),-3,4,0,54*,4,0,8
CC(C)NC(=O)Nc1ccc2c(c1)C(=O)N([C@@H](C)CO)C[C@@H](C)[C@H](CN(C)C(=O)C1CCCCC1)OCCCC[C@@H](C)O2,-2,-3,3,-4,7,-2[16.7 µM],.
O=C(Nc1ccc(F)cc1)Nc1ccc2c(c1)[C@@H]1C[C@@H](CC(=O)N3CCOCC3)O[C@@H](CO)[C@@H]1O2,3,-1,-4,4,0,7[16.7 µM],.
CCC(CC)C(=O)Nc1c(C(=O)N2CCN(c3ccccc3)CC2)oc2ccccc12,-1,-3,-30*,2,.,7,.
O=C1C2C3c4ccccc4C(c4ccccc43)C2C(=O)N1Cc1ccco1 (centres undefined),.,.,.,24*,-5,.,-5
Cc1cc(C)nc(N/N=C/c2cc(Br)ccc2O)n1,-2,-4,-37*,8,19,-3,.
CN1/C(=C\C(=O)Nc2cccc(Cl)c2)C(C)(C)c2ccccc21,11,-7,-27,20*,-7,11,13
CC(C)(C)[S@@](=O)N1Cc2cc(C(=O)NCc3ccncc3)nc(-c3cccc(-c4cccc(C#N)c4)c3)c2[C@H]1CCO,16,-1,5,5,20,10[16.7 µM],.
COc1ccccc1-c1ccc2c(c1)O[C@H](CN(C)C)[C@@H](C)CN([C@@H](C)CO)S2(=O)=O,0,7,1,-2,-7,-12[16.7 µM],.
C[C@H]1CC[C@@]2(O[C@@H](CCO)C[C@H](O)[C@H]2O)O1,-4,9,6,1,-3,-15,.
COc1cc(/C=N\NC(=O)c2ccc(C)nc2)ccc1OC(=O)c1cccc(F)c1,0,?,3,29*,2,-21,-7
CC(C(=O)Nc1ccc(Cl)cc1)N(C)Cc1cccs1 (centres undefined),-5,-3,-4,23*,-18,6,-8
C=CCNc1nc(Cl)nc(Nc2ccc(OCC)cc2)n1,-2,-4,9,29*,-2,-4,3
N#Cc1ccccc1S(=O)(=O)N1CCN(CC(=O)NC(=O)NC2CCCCC2)CC1,7,-4,5,.,.,4,.
COc1ccc(NC(=O)c2ccccc2F)cc1Cl,.,.,.,0,-15,.,.
CC(C)OCCCn1c(=NC(=O)c2cccs2)c(C#N)cc2c(=O)n3ccccc3nc21,11,5,5,68*,0,7,-8
COc1ccc(F)cc1S(=O)(=O)N1CCC(C(N)=O)CC1,.,.,.,22*,6,.,-3
COc1cc(NC(=O)Cc2nn(C)c(=O)c3ccccc23)cc(OC)c1,.,.,.,21*,10,.,-5
COc1ccc(-n2ccnc2)cc1,-4,0,1,37*,.,8,9
O=C1CN(Cc2ccccc2)C[C@H]2[C@@H](c3ccc(-c4ccccc4F)cc3)[C@@H](CO)N12,.,-8,-20,.,-8,.,.
NC(=O)CC(NC(=O)c1ccc(Cl)cc1)C(=O)NCCc1ccc(S(N)(=O)=O)cc1 (centres undefined),-10,1,6,23*,-1,-14,0
COc1ccccc1-c1nnc(SCc2ccccn2)n1C,-5,.,.,62*,-7,-25,-3
C[C@H](CO)N1C[C@H](C)[C@H](CN(C)Cc2ccc(Cl)c(Cl)c2)Oc2c(NS(=O)(=O)c3ccc(Cl)cc3)cccc2C1=O,.,-3,.,-2,3,91*[16.7 µM],.
CC(C)c1ccc(NC(=O)CSc2nnc(CN3CCOCC3)n2C)cc1,0,6,4,99*,.,8,-3
CC(O)(c1cccnc1)c1nc(-c2ccc3ccccc3c2)cs1 (centres undefined),9,18,-54,22*,3,32,-1
SMILES,FN deposition inh,DENV2 CPE rescue,Ecoli rRNA inh,PglD DTNB,PGC1a acetyl inh,Env fusion inh,PglD confirm
C[C@@H]1CN([C@H](C)CO)C(=O)c2cc(NS(=O)(=O)c3ccc(Cl)cc3)ccc2O[C@@H](C)CCCCO[C@H]1CN(C)C(=O)Nc1ccc(F)cc1,0,11,-2,0,1,-217[16.7 µM],.
CC(C)C(=O)Nc1c(C(=O)N2CCN(c3ncccn3)CC2)oc2ccccc12,0,4,-1,5,-4,-4,.
C[C@@H]1CN([C@@H](C)CO)C(=O)c2cc(NS(C)(=O)=O)ccc2O[C@@H](C)CCCCO[C@H]1CN(C)Cc1ccc(C(=O)O)cc1,.,-15,3,1,8,-10[16.7 µM],.
C[C@H](CO)N1C[C@H](C)[C@@H](CN(C)Cc2ccncc2)Oc2ccc(NC(=O)Cc3ccccc3)cc2CC1=O,.,0,0,8,-3,.,.
O=C(O)CSc1cc(C(=O)c2ccccc2O)cn2c(=O)c3c4c(sc3nc12)CCCC4,-14,0,-7,22*,4,5,1
COc1ccc(-c2cnc3c(c2)C(=O)N([C@@H](C)CO)C[C@@H](C)[C@H](CN(C)C(=O)Cc2ccncc2)O3)cc1,.,-7,1,-1,10,5[16.7 µM],.
Cc1noc(C)c1NC(=O)N[C@@H]1CC[C@H](CC(=O)N2CCN(C)CC2)O[C@H]1CO,-3,-5,0,-1,4,.,.
O=C(CCCOc1ccccc1)Nc1cccc(S(=O)(=O)N2CCOCC2)c1,.,-3,-11,21*,-1,13,-4
CC(C)Oc1cc(F)ccc1-c1cc(C(=O)Nc2cccc(C(F)(F)F)c2)[nH]n1,2,?,-10,24*,-32,-37,-12
COc1ccc(Cl)cc1S(=O)(=O)N1CCN=C1Cc1ccccc1,.,7,1,-5,.,36,.
CC(=O)N1[C@@H]2c3ccc(C4=CCCCC4)c(=O)n3C[C@H]1[C@H](CO)[C@H]2C(=O)N[C@H](C)c1ccccc1,.,-4,0,3,.,8[16.7 µM],.
C=CCc1c(OC)ccc2c1c(S(=O)(=O)c1ccc(C)cc1)cn2COC,6,-3,-2,22*,-4,2,1
Cc1ccc(S(=O)(=O)N(C)C[C@H]2Oc3ccc(NC(=O)CCCCCC(=O)Nc4ccccc4N)cc3CC(=O)N([C@H](C)CO)C[C@H]2C)cc1,.,0,4,2,-5,30[16.7 µM],.
C[C@H]1CN([C@@H](C)CO)C(=O)c2ccccc2-c2ccccc2CO[C@@H]1CN(C)Cc1ccc(Cl)c(Cl)c1,-8,1,-5,.,-1,.,.
CC(=O)Nc1sc(C)c(C)c1C(=O)OCC(=O)Nc1cc(S(C)(=O)=O)ccc1Cl,6,0,6,1,-9,13,.
COC(=O)C1CSC(C(=O)OC)N1C(=O)CN1CCN(c2ccc(OC)cc2)CC1 (centres undefined),-3,.,13,59*,3,5,3
C[C@H]1CCCCO[C@H](CN(C)Cc2ccncc2)[C@@H](C)CN([C@@H](C)CO)C(=O)c2cc(NC(=O)c3ccncc3)ccc2O1,0,2,-1,6,8,-2[16.7 µM],.
CCC(C)(C)NC(=O)Cc1ccc(C)cc1,-2,.,.,48*,9,-48,-2
Cc1[nH]n(-c2ccccc2)c(=O)c1/C=N/NC(=O)c1cccc([N+](=O)[O-])c1,.,.,.,6,5,.,.
COc1ccc(CC(=O)Cc2ccc(OC)c(OC)c2)cc1OC,1,-1,0,2,10,-2,.
CCC(=O)N(C)C[C@@H]1Oc2cc(-c3cncnc3)ccc2S(=O)(=O)N([C@@H](C)CO)C[C@@H]1C,1,1,11,0,-1,-3[16.7 µM],.

# From PubChem BioAssay
